Experimental data published in paper PMC8942377 (Science Advances, 2022).
Where no end group is shown, it is not given here.

What was measured:
mice = assay: Tail flick test; type: in vivo, mouse; details: intrathecal, 1 mg/kg, positive control
How it was run: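 Mice lightly sedated with 2% isoflurane, then given one intrathecal lumbar-puncture injection (5 μl) of saline, morphine 1 mg/kg, or test compound 0.025–0.75 mg/kg. Distal two-thirds of tail dipped in 52°C water; latency to withdrawal timed by chronometer. Result taken as mean tail flick latency.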

[1] = following intravenous infusion; cited from earlier work
SST1–5 = details: cited from earlier work

Compound: CN1CC[C@]23c4c5ccc(O)c4O[C@H]2[C@@H](O)C=C[C@H]3[C@H]1C5 [Morphine]
- tail flick antinociception (mice): robust antinociception

Compound: octreotide
- in vivo half-life [1]: 1.5 h
- SS receptor subtype selectivity (SST1–5): preferentially activated SST2 over SST3 and SST5 and displayed little to no activity on SST1 or SST4

Compound: urotensin-II (ETPDCFWKYCV; ends and bridges not checked; cysteine pairing not given here; UniProt O95399 114-124, looked up) [UII]
- activity at SST1–5 (SST1–5): low activity
